TRPC4 agonist: TRPC4 (mouse) channel activation; Q9QUQ5; HEK293 TRPC4beta/mu-opioid, Fluo4 calcium fluorescence; stronger effect = higher value; B-score at 10 µM; 310,000 tested, 0.49% active; AID 2237;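 active = B-score above 5 SD of library B-scores, and initial fluorescence ratio not above library mean plus 5 SD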;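 note: positive B-score marks a calcium rise read as TRPC4 activation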
Target sequence (Q9QUQ5 whole entry, looked up): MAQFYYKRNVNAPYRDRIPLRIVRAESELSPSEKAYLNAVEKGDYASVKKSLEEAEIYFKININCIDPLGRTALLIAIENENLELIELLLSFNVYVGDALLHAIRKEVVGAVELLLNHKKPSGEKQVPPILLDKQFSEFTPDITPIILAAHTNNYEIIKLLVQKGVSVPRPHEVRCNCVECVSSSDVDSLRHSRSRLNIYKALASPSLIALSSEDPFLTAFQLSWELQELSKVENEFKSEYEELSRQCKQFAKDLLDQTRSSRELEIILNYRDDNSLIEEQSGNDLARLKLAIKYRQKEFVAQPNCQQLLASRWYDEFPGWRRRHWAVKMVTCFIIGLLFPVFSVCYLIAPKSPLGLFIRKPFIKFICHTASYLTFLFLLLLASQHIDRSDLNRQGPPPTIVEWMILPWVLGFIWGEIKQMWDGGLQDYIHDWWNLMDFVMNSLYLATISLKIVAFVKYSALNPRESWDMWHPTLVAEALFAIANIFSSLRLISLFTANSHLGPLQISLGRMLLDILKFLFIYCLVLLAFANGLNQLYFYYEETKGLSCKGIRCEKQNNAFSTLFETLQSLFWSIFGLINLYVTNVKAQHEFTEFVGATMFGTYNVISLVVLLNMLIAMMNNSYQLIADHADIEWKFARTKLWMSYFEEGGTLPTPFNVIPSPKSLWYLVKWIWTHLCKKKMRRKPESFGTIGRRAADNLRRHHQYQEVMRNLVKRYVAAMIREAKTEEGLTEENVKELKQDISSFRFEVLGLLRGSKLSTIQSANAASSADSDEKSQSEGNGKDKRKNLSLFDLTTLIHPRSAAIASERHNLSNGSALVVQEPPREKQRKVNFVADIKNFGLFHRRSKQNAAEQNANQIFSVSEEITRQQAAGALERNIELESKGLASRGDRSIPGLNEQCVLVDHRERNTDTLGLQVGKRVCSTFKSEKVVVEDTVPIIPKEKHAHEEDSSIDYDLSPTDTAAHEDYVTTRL
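Material: TRPC4beta and mu-opioid receptor HEK293 stable cells | Incubation: 45 min room-temperature Fluo4 loading, 110 s read | Detection: Kinetic Fluo4 calcium fluorescence | Measure: Integrated baseline-normalised fluorescence ratio, converted to per-well B score | Benchmarks: Low control buffer alone, high control maximal DAMGO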
TRPC4 potent: TRPC4 (mouse) allosteric potentiation; 310,000 tested, 0.42% active; B-score at 10 µM; Q9QUQ5; HEK293 TRPC4beta/mu-opioid, DAMGO EC20, Fluo-4 Ca2+ flux; stronger effect = higher value;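 active = B-score of calcium response area above 5 SD of library B-scores, with initial fluorescence ratio within 5 SD of library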;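 note: B-score of integrated fluorescence ratio over time as area under calcium response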
TRPC6 act: mouse TRPC6 channel activation; Q61143; HEK293-TRPC6 membrane potential dye fluorescence; stronger effect = higher value; 310,000 tested, 0.13% active; AID 2550; B-score at 10 µM;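 active = B-score of the integrated fluorescence ratio above library mean plus 3 SD, and starting fluorescence ratio within library mean plus 5 SD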;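 note: higher score means more depolarization so channel activation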
TRPC4 block: TRPC4 (mouse) channel inhibition | Q9QUQ5 | HEK293 TRPC4beta/mu-opioid, DAMGO-evoked Fluo4 calcium flux; stronger effect = lower value | B-score at 10 µM | 300,000 tested, 0.39% active | AID 2247;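 active = B-score over 3 SD under the library average, no early fluorescence shift, positive overall ratio signal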
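Material: HEK293 cells with stable TRPC4beta plus mu-opioid receptor expression / Probe or stimulus: DAMGO in two steps, submaximal then maximal / Compound: single concentration per test compound / Technique: kinetic Fluo4 fluorescence imaging of calcium influx / Read-out: per-well B score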
TRPC6 inhibitor: mouse TRPC6 channel inhibition | AID 2553 | Q61143 | B-score at 10 µM | 310,000 tested, 1.1% active | HEK293-TRPC6, membrane potential dye, ACh-evoked depolarization; stronger effect = lower value;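 active = B-score under library mean minus 3 SD, initial fluorescence not abnormally high, positive integrated signal ratio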;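 note: B-score derived from integrated fluorescence ratio over the kinetic read; more negative B-score means stronger inhibition of depolarization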
TRPC4 sel inh 2: second check of whether TRPC6 inhibitors also affect mouse TRPC4 | HEK293 TRPC4/MOR, membrane potential dye fluorescence; channel activated by saturating DAMGO dose | AID 2776 | shares compounds with TRPC6 inhibitor | 920 tested, 42% active | inhibition, % at 10 µM;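 active = compounds whose fluorescence signal differed from control wells by over 3 SD, either direction, in both duplicate plates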
TRPC4 spec: selectivity of TRPC6 inhibitors: effect on mouse TRPC4; AID 2777; 920 tested, 61% active; activity change, negative = inhibition, % at 10 µM; HEK293 TRPC4/mu-opioid, membrane potential fluorescence; shares compounds with TRPC6 inhibitor;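 active = rise or fall in signal beyond 3 SD of buffer-only wells in both replicate plates, either sign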;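 note: integrated kinetic ratio of fluorescence range over baseline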
HEK293 MPD ctr 2-1: second counter-screen for TRPC6 inhibitors: parental HEK293 cells; shares compounds with TRPC6 inhibitor; parental HEK293 membrane potential dye fluorescence; maximal acetylcholine challenge after compound addition; signal change vs control, % at 10 µM; 920 tested, 31% active;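 active = membrane potential signal moving either way by over 3 SD of the maximum-effect control, in both duplicate plates, meaning non-specific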
HEK293 MPD ctr-1: checks TRPC6 inhibitor effects in parental HEK293 cells; shares compounds with TRPC6 inhibitor; parental HEK293 membrane potential dye fluorescence; membrane potential signal change, % at 10 µM; 920 tested, 60% active;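 active = membrane potential signal shifting up or down by more than 3 SD of buffer-only wells, on both duplicate plates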
HEK293 MPD ctr-2: parental HEK293 nonspecific activity of TRPC6 modulators; membrane potential dye fluorescence; membrane potential signal change, % at 10 µM; shares compounds with TRPC6 inhibitor; 2,400 tested, 51% active;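 active = membrane potential signal moves up or down beyond 5 SD from buffer-only wells, on both duplicate plates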
HEK293 MPD ctr 2-2: second counter-screen for TRPC6 modulators: effect in parental HEK293 cells; 2,400 tested, 14% active; membrane potential dye fluorescence; after compound, maximal acetylcholine stimulation; AID 488926; inhibition, % at 10 µM; shares compounds with TRPC6 inhibitor;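 active = membrane potential signal drops by more than 5 SD from the mean control signal, in both duplicate plates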;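 note: plate controls were acetylcholine ECmax control wells for no effect and buffer only wells for full effect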
TRPC4/MOR mod: tests whether TRPC6 modulators also affect mouse TRPC4. shares compounds with TRPC6 inhibitor. 2,400 tested, 69% active. AID 488927. percent change from control (negative = decrease, positive = increase), % at 10 µM. HEK293 TRPC4/mu-opioid, membrane potential fluorescence;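 active = membrane potential signal moved up or down beyond 5 SD of buffer control wells, in both duplicate plates, actives on both sides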;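 note: plate controls were assay buffer wells for no effect and DAMGO maximal-effect wells for full effect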
TRPC4/MOR inh 2: mouse TRPC4 off-target activity of TRPC6 modulators, second screen. shares compounds with TRPC6 inhibitor. HEK293 TRPC4/mu-opioid, membrane potential dye fluorescence; stimulated with maximal-effect DAMGO. 2,400 tested, 55% active. inhibition, % at 10 µM;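 active = drop in membrane potential signal beyond 5 SD of the control wells in both duplicate plates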;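 note: TRPC4 counter screen for TRPC6 hits run under conditions tuned for TRPC6 not TRPC4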
TRPC6 block conf: mouse TRPC6 inhibitor confirmation; shares compounds with TRPC6 inhibitor; HEK293-TRPC6, membrane potential dye, ACh-evoked depolarization; inhibition, % at 10 µM; 3,300 tested, 43% active;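 active = fluorescence ratio falls more than 5 SD below the full-stimulation control mean, in both duplicate runs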;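 note: integrated fluorescence ratio of peak minus minimum over baseline after agonist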
TRPC6 act confirm: mouse TRPC6 activator confirmation; HEK293-TRPC6 membrane potential dye fluorescence, FDSS; activation, % at 10 µM; 2,800 tested, 11% active; shares compounds with TRPC6 inhibitor; AID 488961;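 active = ratio signal rise beyond 5 SD above unstimulated control wells' mean, seen in both duplicate runs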;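 note: plate controls were buffer EC0 wells for no effect and acetylcholine ECmax response for full effect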
Numbers without * were called inactive. This is a sample that favours compounds with a hit; in the whole collection about 2.3% have one here.

What do the screens show for `O=C(NC12CC3CC(CC(C3)C1)C2)c1ccc([N+](=O)[O-])cc1`?
TRPC4 agonist: inactive; TRPC4 potent: inactive; TRPC6 act: inactive; TRPC4 block: inactive; TRPC6 inhibitor: inactive

Results for CCOC(=O)c1ccccc1NC(=O)c1c(F)c(F)c(F)c(F)c1F ?
TRPC4 agonist: inactive; TRPC4 potent: inactive; TRPC6 act: inactive; TRPC4 block: inactive; TRPC6 inhibitor: -6.2*; HEK293 MPD ctr-2: inactive; HEK293 MPD ctr 2-2: inactive; TRPC4/MOR mod: inactive; TRPC4/MOR inh 2: inactive; TRPC6 block conf: inactive; TRPC6 act confirm: inactive

What do the screens show for `CN1CCN(CCCn2cnc3c(=O)oc4ccccc4c32)CC1`?
TRPC4 agonist: inactive; TRPC4 potent: inactive; TRPC6 act: inactive; TRPC4 block: inactive; TRPC6 inhibitor: -5.1*; HEK293 MPD ctr-2: -269%*; HEK293 MPD ctr 2-2: inactive; TRPC4/MOR mod: -48%*; TRPC4/MOR inh 2: inactive; TRPC6 block conf: inactive; TRPC6 act confirm: inactive

What do the screens show for `CCOc1ccc(CN(C)C(=O)CCN2C(=O)c3ccccc3C2=O)cc1OC`?
TRPC4 agonist: inactive; TRPC4 potent: inactive; TRPC6 act: inactive; TRPC4 block: inactive; TRPC6 inhibitor: inactive

What do the screens show for `COc1cnc(-c2ccccn2)nc1N(C)C`?
TRPC4 agonist: inactive; TRPC4 potent: inactive; TRPC6 act: inactive; TRPC4 block: inactive; TRPC6 inhibitor: -5.2*; HEK293 MPD ctr-2: -76%*; HEK293 MPD ctr 2-2: inactive; TRPC4/MOR mod: -16%*; TRPC4/MOR inh 2: inactive; TRPC6 block conf: inactive; TRPC6 act confirm: inactive

What do the screens show for `C#CC[N+]1(CC#Cc2cccc(C)c2)CCCCC1`?
TRPC4 agonist: inactive; TRPC4 potent: inactive; TRPC6 act: inactive; TRPC4 block: inactive; TRPC6 inhibitor: inactive

Results for O=C(COC(=O)c1cc[n+]([O-])cc1)Nc1ccc([N+](=O)[O-])cc1Cl ?
TRPC4 agonist: inactive; TRPC4 potent: inactive; TRPC6 act: inactive; TRPC4 block: inactive; TRPC6 inhibitor: -8.9*; HEK293 MPD ctr-2: -314%*; HEK293 MPD ctr 2-2: inactive; TRPC4/MOR mod: -52%*; TRPC4/MOR inh 2: 62%*; TRPC6 block conf: 44%*; TRPC6 act confirm: inactive

Screens from PubChem BioAssay.
